# Source: PubChem BioAssay (Broad Institute)
# EWS-Fli block: blocks EWS/Fli oncoprotein-driven transcription; A673 NR0B1-luciferase reporter, viability-normalised; inhibition, % at 12.6 µM; 350,000 compounds, 0.67% hits;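 active means mean inhibition of at least 50% after viability correction, with every replicate also passing that limit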;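 further: firefly luciferase signal divided by Alamar Blue viability fluorescence both relative to DMSO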
# FN deposit inh: fibronectin deposition inhibition. 350,000 compounds, 0.086% hits. inhibition, % at 12.6 µM. AH1F fibroblasts, Alexa488-fibronectin deposition fluorescence, overnight;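 active means mean inhibition across replicates of 30% or more, regardless of how many single replicates reach that level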;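 further: positive control wells lacked labelled fibronectin entirely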
#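 material = AH1F fibroblast monolayer depositing Alexa488-labelled fibronectin into matrix | amount = 10000 AH1F cells/well | buffer or medium = DMEM plus 2% serum, read in PBS | incubation = 1 h cell adhesion before compound, then overnight fibronectin incubation | detection = fluorescence at 485 nm excitation, 525 nm emission | evaluation = percent inhibition as loss of matrix-bound fibronectin fluorescence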
# MLL AF4-AF9 inh: MLL-AF4/AF9 protein interaction inhibition. P42568. AlphaScreen, biotin-AF4 peptide binding to FLAG-AF9. inhibition, % at 10 µM. 350,000 compounds, 0.47% hits. AID 651704;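 active means every replicate reaching a set inhibition limit, whatever the replicate mean, cut at about 25% in these data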;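 further: 0% = plate neutral control median and 100% = total signal loss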
# Target sequence (P42568 whole entry, looked up): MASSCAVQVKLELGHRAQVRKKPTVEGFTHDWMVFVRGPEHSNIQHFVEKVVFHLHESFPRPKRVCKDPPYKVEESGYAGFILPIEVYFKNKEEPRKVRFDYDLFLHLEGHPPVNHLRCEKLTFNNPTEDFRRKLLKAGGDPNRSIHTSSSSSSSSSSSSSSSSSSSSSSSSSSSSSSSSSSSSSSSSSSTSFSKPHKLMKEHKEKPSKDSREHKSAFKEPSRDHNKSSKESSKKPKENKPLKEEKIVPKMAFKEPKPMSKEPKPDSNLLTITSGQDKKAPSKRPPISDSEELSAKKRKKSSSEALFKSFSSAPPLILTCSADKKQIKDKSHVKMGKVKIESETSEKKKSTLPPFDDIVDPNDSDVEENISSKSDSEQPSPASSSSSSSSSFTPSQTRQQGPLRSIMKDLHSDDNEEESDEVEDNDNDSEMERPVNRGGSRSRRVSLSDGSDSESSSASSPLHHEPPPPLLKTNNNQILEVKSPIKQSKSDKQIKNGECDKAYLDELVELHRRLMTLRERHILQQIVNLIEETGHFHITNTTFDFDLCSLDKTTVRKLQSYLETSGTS
# Glyco luc inh: blocks N-linked glycosylation in D54 reporter cells; D54 ERlucT glycosylation luciferase reporter, 24 h; percent of 100 nM tunicamycin response; reporter increase, % at 12.5 µM; 360,000 compounds, 0.23% hits; AID 588692;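 active means mean luciferase reporter signal, scaled so untreated is 0 and the glycosylation-blocking control 100, at or above a set limit in every replicate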;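 further: luciferase carries N-glycosylation sites so blocking glycosylation raises the light; 0% = median of neutral control wells and 100% = median of 100 nM tunicamycin wells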
# PAX8 inh HTS: inhibitors of PAX8 transcriptional activity in RMG-I cells | RMG-I TPO-luciferase reporter, SteadyGlo, 24 h | inhibition, % at 12.6 µM | 360,000 compounds, 1.2% hits | AID 652154;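 active means mean replicate inhibition at least 60% with every replicate also reaching 60%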;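 further: luciferase light reporting Pax8 driven TPO promoter activity; plate controls were median of neutral control wells for no effect and mitoxantrone controls for full effect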
# Env fusion inh: blocks HIV Env-driven cell-cell fusion | 360,000 compounds, 1.1% hits | HeLa-JRFL Env/CEM21 cell fusion, luciferase | inhibition, % at 12.3 µM;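 active means mean replicate inhibition score of at least 50 and every replicate individually at or above 50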;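 further: 0% = plate neutral controls and 100% = maraviroc near 300 nM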
# The depositor's hits bear a star; i = inactive; . = no result shown; ! = not active in a repeat; [ ] = another dose, or the depositor's remark. A selection: hits, their analogues and other compounds. The true share with any hit is near 2.5%.
SMILES,EWS-Fli block,FN deposit inh,MLL AF4-AF9 inh,Glyco luc inh,PAX8 inh HTS,Env fusion inh
O=c1c2cc(F)ccc2sn1-c1ccccc1Cl,26,41*,-11,0,4,22
COCC(=O)N1CCCCN2[C@H](CO)[C@@H](c3ccc(C#Cc4ccccc4)cc3)[C@@H]2C1,-13,.,-6,.,-12,.
CCN(CC(=O)Nc1ccc(OC)cc1)C(=O)c1cc(S(=O)(=O)N2CCOCC2)ccc1N1CCCC1,14,.,0,0,69*,-176
C[C@H]1CN([C@@H](C)CO)C(=O)c2cc(NC(=O)Cc3ccccc3)ccc2O[C@@H]1CN(C)Cc1ccc(C(F)(F)F)cc1,-1,.,2,.,67*,25[16.7 µM]
CCNC(=O)C[C@@H]1C=C[C@@H](NS(=O)(=O)c2ccc(F)cc2)[C@H](CO)O1,0,1,0,.,8,19[16.7 µM]
O=C(N[C@H]1CC[C@H](CCNC(=O)C2CCOCC2)O[C@H]1CO)c1ccncc1,16,7,0,.,-2,1[16.7 µM]
C[C@H]1CCCCO[C@H](CN(C)S(=O)(=O)c2ccc(Cl)cc2)[C@@H](C)CN([C@@H](C)CO)C(=O)c2cc(NS(=O)(=O)c3cccs3)ccc2O1,26,-8,4,.,68*,-21[16.7 µM]
COc1ccc(N(CC(=O)NCCSCc2ccc(Cl)cc2)S(C)(=O)=O)cc1Cl,-1,3,-1,-2,12,121*
C[C@@H]1CCCCO[C@@H](CN(C)C(=O)Nc2ccc(C(F)(F)F)cc2)[C@H](C)CN([C@H](C)CO)C(=O)c2cc(NC(=O)Nc3ccccc3)ccc2O1,-11,0,-3,.,63*,43[16.7 µM]
CN(C)c1ccc(-c2nn3c(-c4ccccc4Cl)nnc3s2)cc1,.,.,.,15,44,7
O=C(CSC1CN(C(c2ccccc2)c2ccccc2)C1)N/N=C/c1ccc(Cl)cc1Cl,10,6,-1,1,4,65*
CCOC(=O)c1ccc(NC(=O)CCc2nc(-c3ccc(C)cc3)no2)cc1,.,1,.,-5,23,-20
C[C@@H]1CN([C@@H](C)CO)C(=O)c2ccccc2-c2ccccc2CO[C@H]1CN(C)Cc1ccccc1C(F)(F)F,23,3,9,.,79*,.
CC(C)NC(=O)Nc1cccc2c1O[C@H](CN(C)C)[C@H](C)CN(C)C2=O,.,-37,.,.,.,.
CC(=NCCc1c(C)[nH]c2ccc(OCc3ccccc3)cc12)C1=C(O)CC(c2ccccc2)CC1=O (stereo not given),21,.,4,-4,6,16
COc1ccccc1CN1[C@@H]2Cn3c(ccc(C4=CCCCC4)c3=O)[C@H]1[C@@H](C(=O)N(C)C)[C@@H]2CO,-5,.,0,.,.,.
Cc1cc(-c2nc3cccnc3s2)ccc1NS(=O)(=O)c1ccc2c(c1)OCCO2,2,2,-7,0,-4,-10
CC[C@@]12C(=O)N(c3cccc(Br)c3)C(=O)N1[C@H](c1ccc(Br)cc1)[C@@H]1C(=O)N(C(C)(C)C)C(=O)[C@@H]12,0,-10,2,-3,-6,-11
CO[C@H]1CN(C)C(=O)c2cc(NC(=O)C3CCC3)ccc2OC[C@@H](C)N(Cc2ccncc2)C[C@H]1C,0,-4,-1,.,.,-46[16.7 µM]
CCc1ccc(CNC(=O)Cc2ccc(NC(=O)C3=C(C)OCCS3)cc2)cc1,22,-23,-2,31*,11,i
O=C(c1cccc(F)c1)N1CC[C@@H]2[C@H]1c1cc(C#Cc3ccc(F)cc3)ccc1N[C@@H]2CO,6,12,1,.,-9,.
O=C(/C=C/Sc1ccccc1)c1ccccc1,24,2,10,33*,.,.
CC(=O)N/C(=C\c1ccccc1)C(=O)NC(C)C(=O)O (stereo not given),-12,.,0,1,2,-3
Cn1c(NCc2cc(Br)ccc2O)nc2ccccc21,.,18,.,-3,-42,16
C[n+]1c2n(c3ccccc31)N=C(c1ccccc1)CS2,28,9,-2,11,28,61*!
Cc1ccc(NC(=O)CSc2nc3ccccc3c(=O)n2Cc2cccs2)cc1,-22,2,-35,-3,66*,.
COc1ccccc1N=Nc1ccc(O)c2ncccc12,-86,11,72*,-12,20,8
